STAT3 blocker: reduces IL-6 driven STAT3 reporter signal; U3A cells, IL-6 STAT3-luciferase reporter, luminescence; host cell line lacks STAT1; inhibition, % at 5.5 µM; 190,000 compounds, 0.89% hits;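 active = inhibition above the mean inhibition across all screened compounds plus 3 SD, cut at about 44% in these data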
STAT3 activator: STAT3 signaling activation; U3A cells, IL-6 STAT3-luciferase reporter, luminescence; 100% = signal with IL-6 EC80 alone; 190,000 compounds, 0.91% hits; activation (% of control), % at 5.6 µM;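 active = activation above the screen-wide mean of compound activation plus 3 SD, cut at about 130% in these data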
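Material: STAT3-luciferase reporter U3A cells; Probe or stimulus: IL-6 (33 ng/mL); Incubation: compound pre-incubation 1 h before IL-6, then 6 h stimulation at 37 °C; Technique: luminescence from STAT3-driven luciferase reporter; Evaluation: % activation versus median of IL-6-stimulated wells; Controls: IL-6-only high control.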
STAT1 inh: inhibitors of IFN-gamma induced STAT1 signaling; NIH 3T3 STAT1-luciferase reporter, luminescence; 200,000 compounds, 0.35% hits; inhibition, % at 5.5 µM;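 active = inhibition above a set limit, the mean inhibition across all tested compounds plus 3 SD, cut at about 34% in these data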
STAT1 act: activators of IFN-gamma induced STAT1 signaling | NIH 3T3 STAT1-luciferase reporter, luminescence; 100% = IFN-gamma alone, no compound | activation (% of control), % at 5.5 µM | 200,000 compounds, 2.6% hits | AID 932;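 active = activation above the screen-wide mean activation plus 3 SD, cut at about 130% in these data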
APP 5'UTR act: APP 5'UTR luciferase reporter activation; 190,000 compounds, 1% hits; activation, % at 2 µM; SH-SY5Y APP 5'UTR luciferase reporter, luminescence; zero percent = DMSO vehicle wells;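 active = activation above a set limit, based on mean plus 3 SD of controls, cut at about 140% in these data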
NF-kB expr up: compounds increasing NF-kB expression in human neuronal cells; fold change at 12.5 µM; AID 1239; NF-kB reporter expression; stronger effect = higher value; 190,000 compounds, 1.6% hits; in the data active = fold change above about 3.3
Large screens that a line does not name were inactive. The list is not random: actives were taken first. Their share in the collection is about 5.1%.

Cc1nn(-c2ccccc2)c(Cl)c1/C=N/Nc1nc2ccccc2n1C	STAT1 act 145
COc1ccc(CNC(=O)c2ccc3nccnc3c2)cc1	none
Cc1ccc(Cn2cnc3c(cnn3-c3ccc(F)cc3)c2=O)cc1	none
Cc1ccc(-c2nn(-c3ccccc3)cc2CO)o1	STAT1 act 147.5, NF-kB expr up 3.81
Cc1ccc(C(=O)CCNc2ccc(F)c(Cl)c2)o1	NF-kB expr up 5.4
CC(=O)c1cnc(Nc2cccc(C)c2)s1	STAT1 act 134
Cc1cccc(OCC2CCCN(Cc3nc(C4CC4)no3)C2)c1 (configuration not stated)	none
COc1cccc(-c2nn(-c3ccccc3)cc2CO)c1	STAT1 act 144
CCN1C(=O)/C(=C/C=C2/CCCN2C)OC1=S	none
Cc1ccc(C(=O)/C=C\NCc2ccccc2)cc1	STAT1 act 130
O=C(N/N=C/C(Cl)=C/c1ccccc1)c1ccccn1	NF-kB expr up 4.26
CCc1ccccc1NC(=O)CCc1nc(-c2cccs2)no1	none
CC(C)C(=O)N=C1SC2CS(=O)(=O)CC2N1Cc1ccccc1 (configuration not stated)	none
CCn1c(/C=C/c2ccccc2)nc2ccccc21	STAT1 act 133, APP 5'UTR act 205, NF-kB expr up 7
CCCCCCSc1nsc(NC(=O)CC(C)C)n1	none
O=C(Nc1ccc2c(c1)OCO2)Nc1ccccn1	STAT1 act 148
C=CCNC(=O)CCc1nnc(C2(c3ccc(Cl)cc3)CCC2)o1	STAT1 act 140.3
Fc1cccc(CN2CCN(Cc3nc(CCc4ccccc4)no3)CC2)c1	none
O=C(Nc1ccccc1)c1ccc2c(c1)OCCO2	STAT1 act 146, NF-kB expr up 5.5
C/C(=C\c1ccc(C)o1)C(=O)c1c(C)cc(C)[nH]c1=O	none
Nc1nc2ccccc2n1C(=O)c1cccs1	NF-kB expr up 4.7
Clc1nc(-c2ccccn2)nc2scc(-c3ccccc3)c12	NF-kB expr up 3.3
CCCc1ccc(OC(=O)c2ccc(O)cc2Cl)cc1	APP 5'UTR act 218.1, NF-kB expr up 4.27
Cc1ccc(N=C2C(=S)N(c3ccc(C)cc3)C(=N)N2/N=C/c2ccc(Cl)cc2)cc1	none
S=C(c1ccc(-c2ccc(Cl)cc2Cl)o1)N1CCCCC1	STAT1 act 144, NF-kB expr up 3.9
O=S(=O)(NC1c2cccc3cccc(c23)C1N1CCN(CCO)CC1)c1ccccc1 (configuration not stated)	STAT3 activator 133.8
COc1ccc2c(c1OC)C(=O)N(c1cccc(C(F)(F)F)c1)C2	STAT1 act 149.2, NF-kB expr up 7.38
Cc1ccc(C(=O)Nc2ccc3c(c2)nc2n3CCSC2)cc1	STAT1 act 148, APP 5'UTR act 169, NF-kB expr up 5.4
COc1ccc(/C(C)=N/Nc2ccc(F)cc2F)c(O)c1	STAT1 act 133
Cc1ccccc1-c1nnc(-c2cccs2)o1	STAT1 act 144
Cc1ccc(/C=C2\OC(=O)c3ccccc32)cc1	STAT3 activator 157.0, STAT1 act 145.5, NF-kB expr up 5.71
O=C(NCCn1ccc2ccccc21)c1ccc2c(c1)OCO2	STAT1 act 139.2, APP 5'UTR act 149.5, NF-kB expr up 5.74
Cc1ccc(-c2noc(-c3cc4ccccc4oc3=O)n2)cc1	none
c1ccc(-c2noc(CCC3CCCC3)n2)cc1	none
O=C(Nc1nccs1)c1sc2cc(Cl)ccc2c1Cl	STAT1 act 146
O=C(c1cnn2c(C(F)(F)F)cc(-c3cccs3)nc12)N1CCOCC1	none
Cc1cc(C(=O)CCl)c(C)n1CCc1ccccc1	none
CSc1nc(-c2ccccc2)nc(SC)c1C(C)=O	none
O=C(N/N=C/c1ccc([N+](=O)[O-])cc1)c1[nH]ncc1Br	STAT1 act 131
Cc1ccccc1-c1nnc(-c2ccc(Br)cc2)o1	STAT1 act 149.9
COc1ccc(C/C(C)=N/NS(=O)(=O)c2ccc(Br)cc2)cc1	none
O=C(Cn1cc(C(F)(F)F)ccc1=O)N/N=C/c1ccc(Cl)cc1	none
Cc1cc(NC(=O)Nc2cccc(C)c2C)no1	none
C/C(CC(=O)Nc1cccnc1)=N\NC(=O)C(=O)Nc1cccc(C)c1	none
O=C(NCCN1CCOCC1)c1ccc(=O)n(Cc2ccc(Cl)cc2)c1	none
O=C(Nc1ccc2c(c1)OCCO2)NC1CCCCC1	STAT1 act 129, APP 5'UTR act 138, NF-kB expr up 5.2
Cc1ccc(CNC(=O)C2CCCN(c3nc4ccsc4c(=O)s3)C2)cc1 (configuration not stated)	none
Cc1cc(=O)[nH]c(S/C=C/c2ccccc2)n1	NF-kB expr up 4.1
CC1CCC/C(=C\Nc2ccc3c(c2)OCO3)C1=O (configuration not stated)	STAT1 act 133
C=CCOc1c(Cl)cc(CNc2ccc(C)c(Cl)c2)cc1OC	none
CCOC(=O)c1c(C)[nH]c(C(=O)Nc2ccc(C)c(Cl)c2)c1C	APP 5'UTR act 163, NF-kB expr up 3.8
O=C1CC(c2ccc(F)cc2)Sc2nc(C34CC5CC(CC(C5)C3)C4)nn21 (configuration not stated)	none
COc1ccc(C2CC(=O)c3sc(NC(C)=O)nc3C2)cc1 (configuration not stated)	none
S=c1[nH]c(-c2ccc(Br)cc2)cn1CCc1ccccc1	none
O=C1c2ccccc2C(=O)c2cc(S(=O)(=O)Nc3ccccc3)ccc21	none
O=C(O)c1cccnc1Nc1ccc(Cl)cc1	STAT1 act 143
O=c1c(-c2ccc(F)cc2)coc2cc(O)ccc12	STAT1 act 146
COc1ccccc1NS(=O)(=O)c1cc(NC(=O)/C=C/c2cccs2)ccc1N1CCOCC1	none
COc1ccc(C)cc1N(CC(=O)N/N=C/c1ccccc1C(=O)O)S(=O)(=O)c1ccccc1	none
COC(=O)c1cn(NC(=O)C2CCC(C)CC2)c(=O)c2ccccc12 (configuration not stated)	none
CCN(CC)C(=O)Cn1c(=O)c2ccccc2n2c(=S)sc(-c3cccc(C)c3)c12	none
COc1ccc(-c2cc3c(nn2)-c2ccccc2C3=O)cc1	STAT3 blocker 92, STAT1 inh 62
O=c1[nH]c(CSc2ccccn2)nc2c1cnn2-c1ccccc1	none
Cc1ccc(C(=O)Nc2ccc3nc(C)sc3c2)s1	STAT1 act 141, APP 5'UTR act 167, NF-kB expr up 6.6
O=C(CCCCl)Oc1ccc2cc(-c3ccc4ccccc4n3)c(=O)oc2c1	none
COc1ccc(N2C(=O)C3NN=C(C(=O)OCc4ccccc4)C3C2=O)cc1 (configuration not stated)	none
Cc1ccc2cc(CCNC(=O)c3ccco3)c(=O)[nH]c2c1	none
COCCn1c(SCC(=O)NCCc2ccc(OC)c(OC)c2)nc2c([nH]c3ccccc32)c1=O	STAT3 activator 135
CCCC(=O)Nc1ccc2oc(-c3ccc(OC)c(Br)c3)nc2c1	none
CCC(=O)N1CCN(c2ccccc2NC(=O)c2ccc(-c3cccc([N+](=O)[O-])c3)o2)CC1	none
